The test system of assay [1] is Radical scavenging activity. The experiment in a line: Antioxidant activity assessed as DPPH free radical scavenging activity after 30 mins. The format is functional. The gist of the method: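 DPPH dissolved in MeOH; 160 µL of reaction mixture containing test sample combined with 40 µL DPPH solution, kept in the dark 30 min. Absorbance read at 520 nm and percent inhibition calculated. IC50 (µM giving 50% inhibition of DPPH radical) derived from the log-dose inhibition curve. L-ascorbic acid served as positive control.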

Assay [2] in a line: Cytotoxicity against mouse NS1 cells. In kind it is functional.
For the next assay, the system named is A549. Nature of the assay: Cytotoxicity against human A549 cells after 24 hrs by SRB assay. In kind it is functional, cell-based. The note with it: A549, 24 h. The gist of the method:
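SRB method: cells plated at 2 × 10^5 cells/mL, then test solutions in MeOH added and cultured a further 24 h. Cells fixed with 12% trichloroacetic acid, stained with 0.4% SRB, absorbance read at 515 nm. IC50 (concentration inhibiting proliferation 50%) calculated from the linear portion of log dose-response curves; paclitaxel positive control.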

The test system of a further assay is P388. Nature of the assay: Cytotoxicity against mouse P388 cells after 72 hrs by MTT assay. In kind it is functional, cell-based. The note with it: P388, 72 h. The gist of the method:
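P388 and HL-60 cells seeded at 5 × 10^4 cells/mL and pre-incubated 24 h. Test solutions in MeOH added, then 72 h exposure. MTT (5 mg/mL solution) added for 4 h, formazan dissolved in DMSO, absorbance read at 540 nm. IC50 taken from the linear part of log dose-response curves. Paclitaxel as positive control.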

The test system of a further assay is HL-60. Nature of the assay: Cytotoxicity against human HL60 cells after 72 hrs by MTT assay. In kind it is functional, cell-based. The note with it: HL-60, 72 h.
A further assay deals with Bel-7402. Nature of the assay: Cytotoxicity against human Bel7402 cells after 24 hrs by SRB assay. The note with it: Bel-7402, 24 h. In kind it is functional, cell-based.

The values that follow come from ChEMBL document CHEMBL1149835, “Citrinin dimers from the halotolerant fungus Penicillium citrinum B-57” (J Nat Prod, 2008).

In the case of `Cc1cc(O)c(C)c(O)c1C`, the IC50 in assay [1] stood at 3.8 µM.

For the molecule `O=C1O[C@H]([C@@H](O)CO)C(O)=C1O` [ASCORBIC ACID], in assay [1], the 50% inhibitory concentration (IC50) turned out to be 22.7 µM.

As to `CC1=C([C@H](C)[C@@H](C)OC=O)C(=O)C2=C(C1=O)[C@@H]1O[C@H](C)[C@@H](C)c3c(C)c(O)cc(c31)O2` [CITRININ H1], the IC50 in assay [1] turned out to be 58.7 µM.

`CC1=C2C(=CO[C@H](C)[C@H]2C)C(O)=C(C(=O)O)C1=O` [CITRININ]: in assay [1], the 50% inhibitory concentration (IC50) came to 160 µM.

`Cc1c2c(c3oc4cc(=O)c(C)c5c-4c(c3c1O)O[C@H](C)[C@H]5C)O[C@H](C)[C@H]2C` [DICITRININ A]: in assay [1], the 50% inhibitory concentration (IC50) is 10.6 µM. Besides, in assay [2], the LD99 came out at 6.3 µg/mL.

`Cc1c(O)c(C(=O)O)c(O)c2c1[C@H](C)[C@@H](C)OC2` [DIHYDROCITRININ]: the IC50 in assay [1] worked out at 123 µM.

For the molecule `Cc1c(O)c(C(=O)O)c(O)c2c1[C@H](C)[C@@H](C)OC2=O` [DIHYDROCITRINONE], in assay [1], the half-maximal inhibitory concentration (IC50) is over 1000 µM.

With `Cc1cc(O)cc(O)c1` [ORCINOL], the IC50 in assay [1] was 0.8 µM.

Take `CC(=O)O[C@H]1C(=O)[C@@]2(C)[C@H]([C@H](OC(=O)c3ccccc3)[C@]3(O)C[C@H](OC(=O)[C@H](O)[C@@H](NC(=O)c4ccccc4)c4ccccc4)C(C)=C1C3(C)C)[C@]1(OC(C)=O)CO[C@@H]1C[C@@H]2O` [PACLITAXEL]: in the assay with A549, the half-maximal inhibitory concentration (IC50) turned out to be 0.93 µM.

`Cc1c(O)c2c(c3c1[C@H](C)[C@@H](C)O3)Oc1cc(O)c(C)c3c1[C@H]2O[C@H](C)[C@H]3C` [PENICITRINOL A]: the half-inhibitory concentration (IC50) in assay [1] was 26.8 µM.

As for `CO[C@@]12O[C@H](C)[C@@H](C)C1=C(C)C(=O)C1=C2Oc2cc(O)c(C)c3c2[C@H]1O[C@H](C)[C@H]3C` [PENICITRINOL B], the half-inhibitory concentration (IC50) in assay [1] is 291 µM; in the assay with P388, over 50 µM; in the assay on HL-60 it was over 50 µM; in the assay on A549, over 50 µM; in the assay on Bel-7402, over 50 µM.

`Cc1c([C@H](C)[C@H](C)O)c(O)c2oc3cc(=O)c(C)c4c-3c(c2c1O)O[C@H](C)[C@H]4C` [PENNICITRINONE C]: the IC50 in assay [1] was 55.3 µM; in the assay on P388, over 50 µM; with HL-60, over 50 µM; with A549, over 50 µM; in the assay with Bel-7402, over 50 µM.

With `Cc1c([C@H](C)[C@@H](C)O)cc(O)c(C(=O)O)c1O` [PHENOL A ACID], the half-maximal inhibitory concentration (IC50) in assay [1] stood at 796 µM.

Turning to `Cc1c(O)cc(O)cc1[C@H](C)[C@@H](C)O` [PHENOL A], the IC50 in assay [1] worked out at 22.5 µM.

As for `Cc1c(O)c(C)c2c(c1O)C(=O)OC(C)(O)C2` (centres undefined) [SCLEROTININ B], the concentration for half-maximal inhibition (IC50) in assay [1] is over 1000 µM.
